Assay results collected from several papers.
Each line is one published result; the experiments were not run side by side. Converted amounts (≈) assume the structure as drawn.

SMILES	organism	test	system	setting	endpoint	result
CC1(F)CN(C(=O)Cn2c(=O)c(C(=O)NCc3ccc(Cl)cc3)cc3nc(N4CCN(CC(=O)O)C4=O)cnc32)C1	Human betaherpesvirus 5	viral replication, inhibitor	AD169	–	EC50	1.27 µM
O=C(Cn1ccnc1[N+](=O)[O-])NCc1ccccc1	Trypanosoma cruzi	parasite growth, absorbance	MRC5	intracellular, amastigote	IC50	2 to 5 µM
OC(Cn1cncn1)(Cn1cncn1)c1ccc(F)cc1F	Trypanosoma cruzi	parasite growth, resazurin	–	24 h, trypomastigote	IC50	23.6 µM
CN1CCN(c2cnc3c(cc(C(=O)NCc4ccc(Cl)cc4)c(=O)n3CC(=O)N3CC(C)(F)C3)n2)C1=O	Human betaherpesvirus 5	viral replication, inhibitor	AD169	–	EC50	0.13 µM
CN(C)c1cc(NC(=O)Cc2cncnc2)c(O)c2c1C[C@H]1C[C@H]3[C@H](N(C)C)C(O)=C(C(N)=O)C(=O)[C@@]3(O)C(O)=C1C2=O	Mycobacterium tuberculosis	microbial growth, broth dilution	H37RV	7 days, pH 7.4	MIC	0.4 µg/mL (≈ 0.675 µM)
Cc1ccc(Cn2cc(C(=O)NN)c(=O)c3cc(Oc4ccccc4)ccc32)cc1	Trypanosoma cruzi	parasite growth	MRC5	intracellular, amastigote	EC50	44 µM
CN(C)c1cc(NC(=O)Cc2ncccn2)c(O)c2c1C[C@H]1C[C@H]3[C@H](N(C)C)C(O)=C(C(N)=O)C(=O)[C@@]3(O)C(O)=C1C2=O	Mycobacterium tuberculosis	microbial growth, broth dilution	H37RV	7 days, pH 7.4	MIC	0.8 µg/mL (≈ 1.35 µM)
O=C(Cn1ccnc1[N+](=O)[O-])NCc1ccccc1	Trypanosoma cruzi	parasite growth	MRC5	intracellular, amastigote	EC50	1.6 µM
